As a reminder, the IC50 is the concentration that gives 50% inhibition.

Activity calls are given as the source filed them. The calls are words filed in the database; no cut-off is given here.

For assay [1], the target named is T1, Acetylcholinesterase (Rattus norvegicus, UniProt P37136).
T1 sequence (P37136 whole entry): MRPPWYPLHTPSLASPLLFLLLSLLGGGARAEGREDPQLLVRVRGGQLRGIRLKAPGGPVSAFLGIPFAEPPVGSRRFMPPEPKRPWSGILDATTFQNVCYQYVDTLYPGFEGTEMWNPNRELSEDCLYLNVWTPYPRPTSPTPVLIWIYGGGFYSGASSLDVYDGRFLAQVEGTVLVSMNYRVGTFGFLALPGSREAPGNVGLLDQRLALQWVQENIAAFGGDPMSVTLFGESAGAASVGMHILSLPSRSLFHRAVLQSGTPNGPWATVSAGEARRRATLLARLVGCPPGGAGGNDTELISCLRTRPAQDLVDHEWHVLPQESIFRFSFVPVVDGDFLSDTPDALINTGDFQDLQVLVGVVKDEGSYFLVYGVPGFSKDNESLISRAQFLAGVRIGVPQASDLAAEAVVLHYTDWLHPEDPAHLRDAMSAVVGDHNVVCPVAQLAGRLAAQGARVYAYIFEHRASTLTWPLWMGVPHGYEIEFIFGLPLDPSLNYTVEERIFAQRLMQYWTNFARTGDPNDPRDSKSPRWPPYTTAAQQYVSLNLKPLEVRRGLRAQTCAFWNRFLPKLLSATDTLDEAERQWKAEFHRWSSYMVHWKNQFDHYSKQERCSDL
As to the kind of experiment: Inhibition of rat brain AChE using acetylthiocholine iodide as substrate by spectroscopic method.

The nature of assay [2]: Anti-glycosylation activity using BSA assessed as inhibition of AGE formation measured after 30 hrs by fluorescence spectrophotometric method. The format is functional. An outline of the steps: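 Glucose-mediated glycation of protein with fluorescent AGE read-out at 370 nm excitation / 440 nm emission. Test compounds dissolved in DMSO at different concentrations. Aminoguanidine positive control. Run in triplicate.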

Assay [3] has as its system Mus musculus. Put plainly: Reversal of scopolamine-induced memory impairment in Swiss albino mouse assessed as attenuation of scopolamine-induced amnesia at 2 mg/kg, ip administered 30 mins prior to scopolamine challenge measured on day 4 by Morris water maze test. The class given is functional, organism-based. An outline of the steps:
(§1)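 Swiss albino mice of either sex (20–25 g), five per group. Scopolamine 0.5 mg/kg; agent (2, 5, 10 mg/kg, i.p.) given 30 min before scopolamine ahead of each of the first four trials. Morris water maze: escape latency on days 1–4, time in target quadrant on day 5. Vehicle 10% DMSO. Mean ± SD, two-way ANOVA with Tukey test.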

Assay [4] has as its system Mus musculus. As to the kind of experiment: Antialzheimer activity in Swiss albino mouse brain assessed as reversal of scopolamine-induced […] assessed per mg protein at 5 mg/kg, ip (reference value: 1.25 +/- 0.04 nM/min/mg) by spectrophotometric analysis. The format is functional.
Assay [5] deals with Mus musculus. Put plainly: Antialzheimer activity in Swiss albino mouse brain assessed as reversal of scopolamine-induced […] level at 5 mg/kg, ip (reference value: 26.51 +/- 0.79 nM/mg). The class given is functional. An outline of the steps:
(§2)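 Swiss albino mice of either sex (20–25 g), five per group, given scopolamine 0.5 mg/kg with test agent i.p. 30 min before scopolamine. After the water maze protocol, cortex and hippocampus were homogenized in ice-cold phosphate buffer pH 7.4 and spun 14,500 rpm, 15 min, 4 °C. Supernatant used for TBARS (Ohkawa) or reduced GSH (Beutler). Mean ± SD.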

For assay [6], the system named is Mus musculus. As to the kind of experiment: Antialzheimer activity in Swiss albino mouse brain assessed as reversal of scopolamine-induced reduction in GSH levels at 10 mg/kg, ip (reference value: 21.3 +/- 0.81). The class given is functional. An outline of the steps: as §2
Assay [7] deals with Mus musculus. As to the kind of experiment: Antialzheimer activity in Swiss albino mouse brain assessed as reversal of scopolamine-induced […] level at 10 mg/kg, ip (reference value: 26.51 +/- 0.79 nM/mg). The class given is functional. An outline of the steps:
as §2

Assay [8] relates to Mus musculus. Put plainly: Reversal of scopolamine-induced memory impairment in Swiss albino mouse assessed as attenuation of scopolamine-induced […] time at 2 to 10 mg/kg, ip administered 30 mins prior to scopolamine challenge measured on day 4 by Morris water maze test. The class given is functional, organism-based. An outline of the steps:
as §1

Assay [9] has as its target T2, Acetylcholinesterase (Rattus norvegicus) (UniProt P37136).
T2 sequence (whole entry): T1 sequence (P37136 whole entry)
Put plainly: Mixed type inhibition of rat brain AChE at 0.01 to 0.1 uM using increasing concentration acetylthiocholine iodide as substrate by Lineweaver-Burk plot analysis.

For assay [10], the target named is T2, Acetylcholinesterase (Rattus norvegicus). As to the kind of experiment: Potency index, ratio of donepezil IC50 to compound IC50 for inhibition of rat brain AChE.
Assay [11] relates to Mus musculus. Put plainly: Antialzheimer activity in Swiss albino mouse brain assessed as reversal of scopolamine-induced reduction in GSH levels at 5 mg/kg, ip (reference value: 21.3 +/- 0.81). The format is functional. An outline of the steps:
as §2

Assay [12] has as its system Mus musculus. As to the kind of experiment: Reversal of scopolamine-induced memory impairment in Swiss albino mouse assessed as attenuation of scopolamine-induced decreased time spent in target quadrant at 2 to 10 mg/kg, ip administered 30 mins prior to scopolamine challenge measured on day 5 by Morris water maze test.
Assay [13] deals with Mus musculus. Put plainly: Antialzheimer activity in Swiss albino mouse brain assessed as reversal of scopolamine-induced […] assessed per mg protein at 10 mg/kg, ip (reference value: 1.25 +/- 0.04 nM/min/mg) by spectrophotometric analysis. The format is functional.

Take `COc1cc(-c2cc(=O)c3ccc(O)cc3o2)cc(OC)c1OC`: the IC50 in assay [1] was found to be 0.0442 µM; in assay [2], 51.4 µM.
The like results for `COc1ccc(-c2cc(=O)c3ccc(OCCCCCCN4CCC(C)CC4)cc3o2)cc1` were, in that order, 0.0481 µM and 57.2 µM.
The matching figures for `COc1ccc(-c2cc(=O)c3ccc(OCCCN4CCC(C)CC4)cc3o2)cc1`: 0.0077 µM and 42.6 µM.
In the case of `COc1ccc(-c2cc(=O)c3ccc(OCCCCCN4CCC(C)CC4)cc3o2)cc1`, the 50% inhibitory concentration (IC50) is 0.0156 µM in assay [1] and 55.1 µM in [2].
The like results for `COc1ccc(-c2cc(=O)c3ccc(OCCCN4CCC(C)CC4)cc3o2)cc1OC` were, in that order, 0.00648 µM and 47.7 µM.
The like results for `COc1ccc(-c2cc(=O)c3ccc(O)cc3o2)cc1` were, in that order, 0.035 µM and 42 µM.
Consider `COc1ccc(-c2cc(=O)c3ccc(O)cc3o2)cc1OC`, for which the IC50 in [1] turned out to be 0.0373 µM; in assay [2] it was 47.4 µM.
On to `N=C(N)NN` [PIMAGEDINE], for which the IC50 in assay [2] turned out to be 40.1 µM.
As to `COc1ccc(-c2cc(=O)c3ccc(OCCCCN4CCC(C)CC4)cc3o2)cc1`, the IC50 worked out at 0.0135 µM in assay [1] and 48.2 µM in [2].
For `COc1cc2c(cc1OC)C(=O)C(CC1CCN(Cc3ccccc3)CC1)C2` (centres undefined), in assay [3], the outcome was Active.
`COc1cc(-c2cc(=O)c3ccc(OCCN4CCC(C)CC4)cc3o2)cc(OC)c1OC`: the Activity in assay [4] worked out at 0.97 nmol/min/mg; in assay [5], 20.14 nM/mg; in assay [6], 36.8 nM/mg; in assay [7], 17.6 nM/mg; in [11] it was 31.7 nM/mg; in assay [13], 0.85 nmol/min/mg. Also, the 50% inhibitory concentration (IC50) came to 0.00587 µM in assay [1] and 37.1 µM in assay [2]. Further, the result in assay [8] and in [12] was Active. In [9], the inhibition result was “Active”. Moreover, the Ratio IC50 in assay [10] was determined as 2.
Turning to `COc1ccc(-c2cc(=O)c3ccc(OCCN4CCC(C)CC4)cc3o2)cc1OC`, the half-maximal inhibitory concentration (IC50) was determined as 0.00677 µM in assay [1] and 42.1 µM in assay [2].
Consider `COc1cc(-c2cc(=O)c3ccc(OCCCN4CCC(C)CC4)cc3o2)cc(OC)c1OC`, for which the 50% inhibitory concentration (IC50) in assay [1] was 0.00612 µM; in assay [2] it was 41.8 µM.

The values are drawn from ChEMBL document CHEMBL4177645, “Exploration of multi-target potential of chromen-4-one based compounds in Alzheimer's disease: Design, synthesis and biological evaluations” (Bioorg Med Chem, 2017).
